Experimental data published in ChEMBL document CHEMBL4689842, “EUbOPEN Chemogenomics Library wave 1” (2021).

Test system: Fibroblast
Assay: Multiplex assay against human fibroblast
Assay type: toxicity, cell-based
Method in brief: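 Compound was added to live cells that had been stained at seeding with Hoechst33342, BioTracker Green Microtubule Cytoskeleton Dye, MitoTracker Red and Annexin V Alexa Fluor 680, and imaging followed on a CQ1 microscope at 37°C and 5% CO2. CellPathfinder machine-learning gating divided cells into Hoechst high-intensity objects or normal cells, normal cells into healthy, pyknosed or fragmented nuclei, and pyknosed cells into mitotic or apoptotic. Tubulin, mitochondrial-mass and membrane-permeability phenotypes are per cents of healthy-nucleus cells.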

[1] = 12 h, 1 µM, compound concentration 1 uM, replicate 1
[2] = 12 h, 1 µM, compound concentration 1 uM, replicate 2
[3] = 12 h, 10 µM, compound concentration 10 uM, replicate 1
[4] = 12 h, 10 µM, compound concentration 10 uM, replicate 2
[5] = 24 h, 1 µM, compound concentration 1 uM, replicate 1
[6] = 24 h, 1 µM, compound concentration 1 uM, replicate 2
[7] = 24 h, 10 µM, compound concentration 10 uM, replicate 1
[8] = 24 h, 10 µM, compound concentration 10 uM, replicate 2
[9] = 48 h, 1 µM, compound concentration 1 uM, replicate 1
[10] = 48 h, 1 µM, compound concentration 1 uM, replicate 2
[11] = 48 h, 10 µM, compound concentration 10 uM, replicate 1
[12] = 48 h, 10 µM, compound concentration 10 uM, replicate 2

CC(C)NC(=O)N1CC[C@H](NC2=Nc3cc(F)ccc3N(CC(F)F)c3ccc(Cl)cc32)C1
Population Apoptotic (%) [1]: 68% | Population Fragmented Nuclei (%) [1]: 27% | Population Healthy Nuclei (%) [1]: 30% | Population Hoechst High Intensity Objects (%) [1]: 12% | Population Membrane Permeable-Phenotype (%) [1]: 4% | Population Mitochondria Different-Phenotype (%) [1]: 4% | Population Mitotic Cells (%) [1]: 31% | Population Normal (%) [1]: 87% | Population Pyknosed Nuclei (%) [1]: 42% | Population Tubulin-Different-Phenotype (%) [1]: 14% | Total Cell Count [1]: 79 | Population Apoptotic (%) [2]: 33% | Population Fragmented Nuclei (%) [2]: 5% | Population Healthy Nuclei (%) [2]: 89% | Population Hoechst High Intensity Objects (%) [2]: 9% | Population Mitochondria Different-Phenotype (%) [2]: 18% | Population Mitotic Cells (%) [2]: 66% | Population Normal (%) [2]: 90% | Population Pyknosed Nuclei (%) [2]: 5% | Total Cell Count [2]: 293 | Population Apoptotic (%) [3]: 70% | Population Fragmented Nuclei (%) [3]: 29% | Population Healthy Nuclei (%) [3]: 40% | Population Hoechst High Intensity Objects (%) [3]: 13% | Population Membrane Permeable-Phenotype (%) [3]: 8% | Population Mitochondria Different-Phenotype (%) [3]: 21% | Population Mitotic Cells (%) [3]: 29% | Population Normal (%) [3]: 86% | Population Pyknosed Nuclei (%) [3]: 29% | Population Tubulin-Different-Phenotype (%) [3]: 89% | Total Cell Count [3]: 160 | Population Apoptotic (%) [4]: 0% | Population Fragmented Nuclei (%) [4]: 6% | Population Healthy Nuclei (%) [4]: 81% | Population Membrane Permeable-Phenotype (%) [4]: 13% | Population Mitochondria Different-Phenotype (%) [4]: 63% | Population Mitotic Cells (%) [4]: 100% | Population Pyknosed Nuclei (%) [4]: 11% | Population Tubulin-Different-Phenotype (%) [4]: 58% | Total Cell Count [4]: 62 | Population Apoptotic (%) [5]: 62% | Population Fragmented Nuclei (%) [5]: 21% | Population Healthy Nuclei (%) [5]: 40% | Population Hoechst High Intensity Objects (%) [5]: 9% | Population Membrane Permeable-Phenotype (%) [5]: 25% | Population Mitochondria Different-Phenotype (%) [5]: 6% | Population Mitotic Cells (%) [5]: 37% | Population Normal (%) [5]: 90% | Population Pyknosed Nuclei (%) [5]: 38% | Population Tubulin-Different-Phenotype (%) [5]: 22% | Total Cell Count [5]: 84 | Population Apoptotic (%) [6]: 50% | Population Fragmented Nuclei (%) [6]: 5% | Population Healthy Nuclei (%) [6]: 88% | Population Hoechst High Intensity Objects (%) [6]: 6% | Population Membrane Permeable-Phenotype (%) [6]: 6% | Population Mitochondria Different-Phenotype (%) [6]: 19% | Population Mitotic Cells (%) [6]: 50% | Population Normal (%) [6]: 93% | Population Pyknosed Nuclei (%) [6]: 5% | Population Tubulin-Different-Phenotype (%) [6]: 9% | Total Cell Count [6]: 281 | Population Apoptotic (%) [7]: 64% | Population Fragmented Nuclei (%) [7]: 32% | Population Healthy Nuclei (%) [7]: 45% | Population Hoechst High Intensity Objects (%) [7]: 13% | Population Membrane Permeable-Phenotype (%) [7]: 10% | Population Mitochondria Different-Phenotype (%) [7]: 46% | Population Mitotic Cells (%) [7]: 35% | Population Normal (%) [7]: 86% | Population Pyknosed Nuclei (%) [7]: 21% | Population Tubulin-Different-Phenotype (%) [7]: 92% | Total Cell Count [7]: 163 | Population Apoptotic (%) [8]: 83% | Population Fragmented Nuclei (%) [8]: 13% | Population Healthy Nuclei (%) [8]: 73% | Population Hoechst High Intensity Objects (%) [8]: 10% | Population Membrane Permeable-Phenotype (%) [8]: 6% | Population Mitochondria Different-Phenotype (%) [8]: 57% | Population Mitotic Cells (%) [8]: 16% | Population Normal (%) [8]: 90% | Population Pyknosed Nuclei (%) [8]: 13% | Population Tubulin-Different-Phenotype (%) [8]: 51% | Total Cell Count [8]: 75 | Population Apoptotic (%) [9]: 52% | Population Fragmented Nuclei (%) [9]: 17% | Population Healthy Nuclei (%) [9]: 58% | Population Hoechst High Intensity Objects (%) [9]: 12% | Population Membrane Permeable-Phenotype (%) [9]: 23% | Population Mitochondria Different-Phenotype (%) [9]: 2% | Population Mitotic Cells (%) [9]: 47% | Population Normal (%) [9]: 87% | Population Pyknosed Nuclei (%) [9]: 23% | Population Tubulin-Different-Phenotype (%) [9]: 20% | Total Cell Count [9]: 83 | Population Apoptotic (%) [10]: 33% | Population Fragmented Nuclei (%) [10]: 37% | Population Healthy Nuclei (%) [10]: 59% | Population Hoechst High Intensity Objects (%) [10]: 25% | Population Mitochondria Different-Phenotype (%) [10]: 3% | Population Mitotic Cells (%) [10]: 66% | Population Normal (%) [10]: 74% | Population Pyknosed Nuclei (%) [10]: 3% | Population Tubulin-Different-Phenotype (%) [10]: 33% | Total Cell Count [10]: 126 | Population Apoptotic (%) [11]: 62% | Population Fragmented Nuclei (%) [11]: 41% | Population Healthy Nuclei (%) [11]: 48% | Population Hoechst High Intensity Objects (%) [11]: 20% | Population Membrane Permeable-Phenotype (%) [11]: 15% | Population Mitochondria Different-Phenotype (%) [11]: 21% | Population Mitotic Cells (%) [11]: 37% | Population Normal (%) [11]: 80% | Population Pyknosed Nuclei (%) [11]: 10% | Population Tubulin-Different-Phenotype (%) [11]: 90% | Total Cell Count [11]: 190 | Population Apoptotic (%) [12]: 100% | Population Fragmented Nuclei (%) [12]: 24% | Population Healthy Nuclei (%) [12]: 74% | Population Hoechst High Intensity Objects (%) [12]: 7% | Population Membrane Permeable-Phenotype (%) [12]: 6% | Population Mitochondria Different-Phenotype (%) [12]: 1% | Population Mitotic Cells (%) [12]: 0% | Population Normal (%) [12]: 92% | Population Pyknosed Nuclei (%) [12]: 1% | Population Tubulin-Different-Phenotype (%) [12]: 56% | Total Cell Count [12]: 88
